Calls of active or inactive are those of the source. The calls are words filed in the database; no cut-off is given here.
What was measured:
[1] = Tmax in fasted Sprague-Dawley rat at 1.6 mg/kg, iv and 3.15 mg/kg, po by HTLC-MS/MS analysis; type: ADME, organism-based; settings: in vivo
In short: (§1)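 Plasma concentration–time profiles were recorded after separate intravenous and peroral dosing at the per-compound doses listed. T_max is reported in min alongside C_max (ng/mL), intravenous half-life and clearance ((mL/min)/kg).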

[2] = Cmax in fasted Sprague-Dawley rat at 1.6 mg/kg, iv and 3.15 mg/kg, po by HTLC-MS/MS analysis; type: ADME, organism-based; settings: in vivo
In short: (§2)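 Rats were dosed intravenously and perorally in separate arms, and plasma concentration-time profiles were obtained. Half-life was taken from the iv arm. Clearance, oral bioavailability, Cmax and Tmax were derived from the profiles.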

[3] = molecular target: T1, Gastric inhibitory polypeptide receptor (Homo sapiens, UniProt P48546); test: Binding affinity to human recombinant GIPR expressed in BHK cells by membrane filter assay; type: cell-based
T1 sequence (P48546 whole entry): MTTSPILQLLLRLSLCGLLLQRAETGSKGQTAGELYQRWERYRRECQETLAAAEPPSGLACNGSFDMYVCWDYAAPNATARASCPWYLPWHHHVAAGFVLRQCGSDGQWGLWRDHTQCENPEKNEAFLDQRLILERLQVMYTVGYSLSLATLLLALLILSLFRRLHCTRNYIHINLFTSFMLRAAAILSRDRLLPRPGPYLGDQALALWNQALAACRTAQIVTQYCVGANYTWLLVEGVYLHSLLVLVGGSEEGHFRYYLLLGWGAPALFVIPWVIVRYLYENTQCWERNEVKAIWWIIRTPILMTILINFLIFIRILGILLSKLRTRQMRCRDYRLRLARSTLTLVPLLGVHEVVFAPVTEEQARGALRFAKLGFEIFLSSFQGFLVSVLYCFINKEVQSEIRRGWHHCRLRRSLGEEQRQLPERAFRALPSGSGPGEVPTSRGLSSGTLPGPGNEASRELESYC

Glucagon receptor [4] = molecular target: Glucagon receptor (Rattus norvegicus, UniProt P30082); test: Binding affinity to glucagon receptor in rat liver membrane by membrane filter assay; type: cell membranes
Chain of Glucagon receptor (Rattus norvegicus, UniProt P30082) (P30082 whole entry): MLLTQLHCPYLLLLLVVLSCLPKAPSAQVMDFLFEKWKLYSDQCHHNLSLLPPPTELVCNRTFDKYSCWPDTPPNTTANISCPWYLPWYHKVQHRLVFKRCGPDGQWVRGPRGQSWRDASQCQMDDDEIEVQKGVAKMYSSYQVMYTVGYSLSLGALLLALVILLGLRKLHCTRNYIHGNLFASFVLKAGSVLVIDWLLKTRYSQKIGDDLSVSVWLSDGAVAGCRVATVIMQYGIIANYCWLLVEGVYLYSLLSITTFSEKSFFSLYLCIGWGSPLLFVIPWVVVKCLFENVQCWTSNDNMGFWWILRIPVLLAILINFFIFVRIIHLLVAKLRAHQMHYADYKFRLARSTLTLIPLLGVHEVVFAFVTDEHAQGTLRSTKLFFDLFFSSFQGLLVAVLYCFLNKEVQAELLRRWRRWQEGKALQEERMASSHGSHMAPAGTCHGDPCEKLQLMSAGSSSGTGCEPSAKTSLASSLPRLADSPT

[5] = Clearance in fasted Sprague-Dawley rat at 1.6 mg/kg, iv and 3.15 mg/kg, po by HTLC-MS/MS analysis; type: ADME, organism-based; settings: in vivo; in short: as §2
[6] = molecular target: T1, Gastric inhibitory polypeptide receptor; test: Displacement of [125I]porcine GIP from human recombinant GIPR receptor expressed in BHK cells by scintillation proximity assay; type: cell-based
Hepatocyte [7] = test: Inhibition of glucagon-stimulated glucose production in human primary hepatocytes preincubated for 10 mins before glucagon addition by NADH-linked hexokinase assay; type: functional, cell-based
In short: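 Cultured primary human hepatocytes were preincubated with compound for 10 min, then glycogenolysis was induced with 5 nM glucagon for 60 min. Glucose in the medium was measured against basal glycogenolysis. Albumin was present in the assay medium. IC50 was calculated from four experiments, mean ± SEM.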

[8] = Oral bioavailability in fasted Beagle dog at 0.5 mg/kg; type: ADME, organism-based, Canis lupus familiaris; settings: in vivo
In short: (§3)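 Separate intravenous and peroral dosing arms per compound, with plasma concentration followed against time. Oral bioavailability (F_po) is reported per compound together with the intravenous half-life and clearance. The dose used for each arm is listed per compound.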

[9] = Binding affinity to glucagon receptor in pig liver membrane by membrane filter assay; type: cell membranes, Sus scrofa
[10] = Clearance in fasted Beagle dog at 0.25 mg/kg, iv and 0.5 mg/kg, po; type: ADME, organism-based, Canis lupus familiaris; settings: in vivo
In short: (§4)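 Dogs were dosed at 0.25 mg/kg iv and 0.5 mg/kg po, and plasma concentration was followed over time. Half-life came from the iv arm; clearance, Cmax and Tmax were also derived.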

Hepatocyte [11] = test: Inhibition of glucagon-stimulated glucose production in rat primary hepatocytes; type: functional, cell-based
[12] = Oral bioavailability in fasted Sprague-Dawley rat at 3.15 mg/kg by HTLC-MS/MS analysis; type: ADME, organism-based; settings: in vivo; in short: as §3
[13] = Binding affinity to glucagon receptor in dog liver membrane by membrane filter assay; type: cell membranes, Canis lupus familiaris
Glucagon receptor [14] = molecular target: Glucagon receptor (Mus musculus, UniProt Q61606); test: Binding affinity to glucagon receptor in mouse liver membrane by membrane filter assay; type: cell membranes
Chain of Glucagon receptor (Mus musculus, UniProt Q61606) (Q61606 whole entry): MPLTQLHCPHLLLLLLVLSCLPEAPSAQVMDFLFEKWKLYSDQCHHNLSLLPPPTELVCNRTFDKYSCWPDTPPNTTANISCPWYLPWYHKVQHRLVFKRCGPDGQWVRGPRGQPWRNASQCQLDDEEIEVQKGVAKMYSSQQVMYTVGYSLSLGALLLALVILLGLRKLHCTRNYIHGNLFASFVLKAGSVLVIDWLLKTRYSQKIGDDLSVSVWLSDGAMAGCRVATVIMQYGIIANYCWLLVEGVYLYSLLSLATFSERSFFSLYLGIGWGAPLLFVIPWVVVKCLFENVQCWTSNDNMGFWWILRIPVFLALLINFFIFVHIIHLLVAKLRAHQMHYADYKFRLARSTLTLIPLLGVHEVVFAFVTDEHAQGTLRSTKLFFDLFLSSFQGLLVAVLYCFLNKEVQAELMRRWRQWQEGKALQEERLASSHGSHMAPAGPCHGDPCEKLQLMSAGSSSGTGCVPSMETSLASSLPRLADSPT

[15] = Half life in fasted Beagle dog at 0.25 mg/kg, iv; type: ADME, organism-based, Canis lupus familiaris; design: dose 0.25 mg/kg, route intravenous; settings: in vivo; in short: as §4
Glucagon receptor [16] = molecular target: T2, Glucagon receptor (Homo sapiens, UniProt P47871); test: Binding affinity to human recombinant glucagon receptor expressed in BHK cells by membrane filter assay; type: cell-based
T2 sequence (P47871 whole entry): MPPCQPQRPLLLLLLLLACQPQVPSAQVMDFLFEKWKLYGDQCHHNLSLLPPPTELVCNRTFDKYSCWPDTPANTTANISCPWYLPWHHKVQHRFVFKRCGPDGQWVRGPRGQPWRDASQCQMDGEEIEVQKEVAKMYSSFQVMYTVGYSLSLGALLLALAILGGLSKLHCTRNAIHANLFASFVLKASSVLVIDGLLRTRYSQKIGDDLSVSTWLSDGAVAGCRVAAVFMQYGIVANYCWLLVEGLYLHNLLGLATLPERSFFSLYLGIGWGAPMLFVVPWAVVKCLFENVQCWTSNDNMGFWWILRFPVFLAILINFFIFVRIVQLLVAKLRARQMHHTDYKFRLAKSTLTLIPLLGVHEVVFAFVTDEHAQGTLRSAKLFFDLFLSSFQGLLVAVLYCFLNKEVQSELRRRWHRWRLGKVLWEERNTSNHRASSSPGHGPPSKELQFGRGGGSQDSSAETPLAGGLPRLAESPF

[17] = Half life in fasted Sprague-Dawley rat plasma at 1.6 mg/kg, iv by HTLC-MS/MS analysis; type: ADME, organism-based; design: dose 1.6 mg/kg, route intravenous; in short: as §2
[18] = Binding affinity to glucagon receptor in rabbit liver membrane by membrane filter assay; type: cell membranes, Oryctolagus cuniculus
Homo sapiens [19] = species on record: Homo sapiens; test: Selectivity for human recombinant glucagon receptor over human GLP1R
[20] = Cmax in fasted Beagle dog at 0.25 mg/kg, iv and 0.5 mg/kg, po; type: ADME, organism-based, Canis lupus familiaris; settings: in vivo; in short: as §4
Glucagon receptor [21] = molecular target: T2, Glucagon receptor; test: Displacement of [125I]porcine glucagon from human recombinant glucagon receptor expressed in BHK cells by scintillation proximity assay; type: cell-based
Homo sapiens [22] = species on record: Homo sapiens; test: Selectivity ratio of IC50 for human recombinant glucagon receptor to IC50 for human recombinant GIPR
In short: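 Competition binding of compounds to recombinant human glucagon and GIP receptors on BHK cell membranes, run in parallel as a scintillation proximity assay and, for selected compounds, as a membrane filtration assay.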

[23] = Tmax in fasted Beagle dog at 0.25 mg/kg, iv and 0.5 mg/kg, po; type: ADME, organism-based, Canis lupus familiaris; settings: in vivo; in short: as §1
[24] = Binding affinity to glucagon receptor in monkey liver membrane by membrane filter assay; type: cell membranes, Macaca mulatta
[25] = Clearance in fasted Sprague-Dawley rat at 1.66 mg/kg, iv and 3 mg/kg, po; type: ADME, organism-based; settings: in vivo; in short: as §2
[26] = Tmax in fasted Sprague-Dawley rat at 1.6mg/kg, iv and 3 mg/kg, po; type: ADME, organism-based; design: dose 3 mg/kg, route oral; settings: in vivo; in short: as §1
[27] = Half life in fasted Sprague-Dawley rat plasma at 1.66 mg/kg, iv by HTLC-MS/MS analysis; type: ADME, organism-based; design: dose 1.66 mg/kg, route intravenous; in short: as §2
[28] = Cmax in fasted Sprague-Dawley rat at 1.66mg/kg, iv and 3 mg/kg, po; type: ADME, organism-based; design: dose 3 mg/kg, route oral; settings: in vivo; in short: as §2
[29] = Oral bioavailability in fasted Sprague-Dawley rat at 3 mg/kg by HTLC-MS/MS analysis; type: ADME, organism-based; settings: in vivo; in short: as §3
[30] = Oral bioavailability in fasted Sprague-Dawley rat at 3.34 mg/kg by HTLC-MS/MS analysis; type: ADME, organism-based; settings: in vivo; in short: as §3
[31] = Cmax in fasted Sprague-Dawley rat at 1.66 mg/kg, iv and 3.34 mg/kg, po by HTLC-MS/MS analysis; type: ADME, organism-based; settings: in vivo; in short: as §2
[32] = Clearance in fasted Sprague-Dawley rat at 1.66 mg/kg, iv and 3.34 mg/kg, po by HTLC-MS/MS analysis; type: ADME, organism-based; settings: in vivo; in short: as §2
[33] = Tmax in fasted Sprague-Dawley rat at 1.66 mg/kg, iv and 3.34 mg/kg, po by HTLC-MS/MS analysis; type: ADME, organism-based; settings: in vivo; in short: as §1
[34] = Clearance in fasted Sprague-Dawley rat at 1.9 mg/kg, iv and 3.7 mg/kg, po by HTLC-MS/MS analysis; type: ADME, organism-based; settings: in vivo; in short: as §2
[35] = Tmax in fasted Sprague-Dawley rat at 1.9 mg/kg, iv and 3.7 mg/kg, po by HTLC-MS/MS analysis; type: ADME, organism-based; settings: in vivo; in short: as §1
[36] = Cmax in fasted Sprague-Dawley rat at 1.9 mg/kg, iv and 3.7 mg/kg, po by HTLC-MS/MS analysis; type: ADME, organism-based; settings: in vivo; in short: as §2
[37] = Half life in fasted Sprague-Dawley rat plasma at 1.9 mg/kg, iv by HTLC-MS/MS analysis; type: ADME, organism-based; design: dose 1.9 mg/kg, route intravenous; in short: as §2
[38] = Oral bioavailability in fasted Sprague-Dawley rat at 3.7 mg/kg by HTLC-MS/MS analysis; type: ADME, organism-based; settings: in vivo; in short: as §3

IC50 [3]	IC50 (Glucagon receptor [4])	IC50 [6]	IC50 (Glucagon receptor [14])	IC50 (Glucagon receptor [16])	fold change (FC) (Homo sapiens [19])	IC50 (Glucagon receptor [21])	fold change (FC) (Homo sapiens [22])	IC50 [24]	half-life [27]	Compound	IC50 (Hepatocyte [7])	inhibition (Hepatocyte [11])	also measured
510 nM	5400 nM	1100 nM	830 nM	64 nM	> 50	86 nM	5	81 nM	2.18 h	O=C(O)CCNC(=O)c1ccc(CN(c2ccc3c(c2)CCC3)c2nc(-c3ccc(C(F)(F)F)cc3)cs2)cc1	< 20000 nM	inactive	bioavailability [30]: 89%; Cmax [31]: 920 ng/mL; clearance [32]: 13 mL/min/kg; Tmax [33]: 1 h
		> 1000 nM			> 50	261 nM	5			O=C(NC[C@@H](O)C(=O)O)c1ccc(CN(c2ccc3c(c2)CCC3)c2nc(-c3ccc(C(F)(F)F)cc3)cs2)cc1			
770 nM	4400 nM	950 nM	680 nM	96 nM	> 50	85 nM	5	94 nM	1.02 h	O=C(O)CCNC(=O)c1ccc(CN(c2ccc3c(c2)CCC3)c2nc(-c3ccc(OC(F)(F)F)cc3)cs2)cc1	8600 nM	inactive	bioavailability [30]: 87%; Cmax [31]: 704 ng/mL; clearance [32]: 15 mL/min/kg; Tmax [33]: 4 h
		207 nM			> 50	36 nM	5			O=C(O)CCNC(=O)c1ccc(CN(c2ccc(C3=CCCCC3)cc2)c2nc(-c3ccc(OC(F)(F)F)cc3)cs2)cc1			clearance [34]: 34 mL/min/kg; Tmax [35]: 1.5 h; Cmax [36]: 47 ng/mL; half-life [37]: 0.717 h; bioavailability [38]: 3%
		721 nM			> 50	118 nM	5			CC(C)(C)c1ccc(-c2csc(N(Cc3ccc(C(=O)NCCC(=O)O)cc3)c3ccc(C4=CCCCC4)cc3)n2)cc1			Tmax [1]: 1.5 h; Cmax [2]: 13 ng/mL; clearance [5]: 39 mL/min/kg; bioavailability [12]: 2%; half-life [17]: 0.5 h

Further lines, the compound ahead of its results:

Compound	IC50 [3]	IC50 (Glucagon receptor [4])	IC50 [6]	IC50 (Glucagon receptor [14])	IC50 (Glucagon receptor [16])	fold change (FC) (Homo sapiens [19])	IC50 (Glucagon receptor [21])	fold change (FC) (Homo sapiens [22])	IC50 [24]	half-life [27]	IC50 (Hepatocyte [7])	inhibition (Hepatocyte [11])	also measured
O=C(O)CCNC(=O)c1ccc(CN(c2ccc3c(c2)CCCC3)c2nc(-c3ccc(Cl)c(Cl)c3)cs2)cc1	390 nM	1600 nM	830 nM	452 nM	54 nM	> 50	79 nM	5	55 nM		4000 nM	inactive	Tmax [1]: 1 h; Cmax [2]: 1180 ng/mL; clearance [5]: 5 mL/min/kg; bioavailability [8]: 92%; IC50 [9]: 3300 nM; clearance [10]: 1.44 mL/min/kg; bioavailability [12]: 36%; IC50 [13]: 81 nM; half-life [15]: 2.07 h; half-life [17]: 1.73 h; IC50 [18]: 1900 nM; Cmax [20]: 1190 ng/mL; Tmax [23]: 0.85 h
O=C(O)CCNC(=O)c1ccc(N(Cc2ccc3c(c2)Cc2ccccc2-3)c2nc(-c3ccc(C(F)(F)F)cc3)cs2)cc1			645 nM			> 50	78 nM	5		0.667 h			clearance [25]: 31 mL/min/kg; Tmax [26]: 1.5 h; Cmax [28]: 93 ng/mL; bioavailability [29]: 13%
O=C(O)CCNC(=O)c1ccc(CN(c2nc(-c3ccc(Cl)c(Cl)c3)cs2)C2CCCc3ccccc32)cc1 (stereo unspecified)			1110 nM			> 50	531 nM	5					
O=C(O)CCNC(=O)c1ccc(CN(c2ccc(C3=CCCCC3)cc2)c2nc(-c3ccccc3)cs2)cc1			389 nM			> 50	130 nM	5					clearance [34]: 35 mL/min/kg; Tmax [35]: 1.5 h; Cmax [36]: 94 ng/mL; half-life [37]: 0.617 h; bioavailability [38]: 5%
Cc1cc(N(Cc2ccc(C(=O)NCCC(=O)O)cc2)c2nc(-c3ccc(C(F)(F)F)cc3)cs2)ccc1C(C)C	293 nM		633 nM		93 nM	> 50	119 nM	5					
